# Measured values reported in ChEMBL document CHEMBL5303300, “EUbOPEN Chemogenomics Library - Multiplex” (2023).
# Several values for one entry are separate records, joined by “and”; a condition that tells them apart may be missing. Equal entries are not always repeated. *1 amine or outer side, *2 acyl side, *3 side chain or, on linkers, in order; H or OH if unused. Where a SMILES comes first, the peptide text is derived from it. Bridges are numbered along the chain shown (N, C = ends). Roman numbers before positions name the chains, in order. [ ]: non-standard residue; d: D form. Hexamethylenediamine = C(CCCN[*:2])CCN[*:1]; Dip = N[C@H](C(=O)O)C(c1ccccc1)c1ccccc1; Chg = N[C@H](C(=O)O)C1CCCCC1; NMeA = CN[C@@H](C)C(=O)O
# Tested on: Fibroblast
# Assay: Multiplex assay against human fibroblast
# Assay type: toxicity, cell-based
# Conditions: number of replicates 2
# Procedure, shortened: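 Cells stained live at seeding with Hoechst33342, BioTracker Green Microtubule Cytoskeleton Dye, MitoTracker Red and Annexin V Alexa Fluor 680 were imaged on a CQ1 microscope at 37°C and 5% CO2 after compound addition. Their classification by CellPathfinder machine-learning gating ran from Hoechst high-intensity objects versus normal cells, to healthy, pyknosed or fragmented nuclei among normal cells, to mitotic or apoptotic among pyknosed cells. Tubulin, mitochondrial-mass and membrane-permeability phenotypes are per cents of healthy-nucleus cells.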
# [1] = 12 h, 1 µM, compound concentration 1 uM
# [2] = 12 h, 10 µM, compound concentration 10 uM
# [3] = 24 h, 1 µM, compound concentration 1 uM
# [4] = 24 h, 10 µM, compound concentration 10 uM
# [5] = 48 h, 1 µM, compound concentration 1 uM
# [6] = 48 h, 10 µM, compound concentration 10 uM
structure (smiles),measurement,setting,value
CN[C@@H](C)C(=O)N[C@H](C(=O)N1CCC[C@H]1C(=O)N[C@H](C(=O)NCCCCCCNC(=O)[C@@H](NC(=O)[C@@H]1CCCN1C(=O)[C@@H](NC(=O)[C@H](C)NC)C1CCCCC1)C(c1ccccc1)c1ccccc1)C(c1ccccc1)c1ccccc1)C1CCCCC1 (I: H-[NMeA][Chg]P[Dip] / II: H-[NMeA][Chg]P[Dip]; linker I:C-II:C via Hexamethylenediamine),Population Apoptotic (%),[1],29% and 33%
same,Population Fragmented Nuclei (%),[1],14% and 9%
same,Population Healthy Nuclei (%),[1],64% and 70%
same,Population Hoechst High Intensity Objects (%),[1],0%
same,Population Membrane Permeable-Phenotype (%),[1],5% and 3%
same,Population Mitochondria Different-Phenotype (%),[1],0% and 3%
same,Population Mitotic Cells (%),[1],70% and 66%
same,Population Normal (%),[1],100%
same,Population Pyknosed Nuclei (%),[1],21% and 20%
same,Population Tubulin-Different-Phenotype (%),[1],18% and 9%
same,Total Cell Count,[1],205 and 174
same,Population Apoptotic (%),[2],43% and 60%
same,Population Fragmented Nuclei (%),[2],15% and 11%
same,Population Healthy Nuclei (%),[2],55%
same,Population Hoechst High Intensity Objects (%),[2],0%
same,Population Membrane Permeable-Phenotype (%),[2],4% and 3%
same,Population Mitochondria Different-Phenotype (%),[2],6% and 15%
same,Population Mitotic Cells (%),[2],56% and 39%
same,Population Normal (%),[2],100% and 99%
same,Population Pyknosed Nuclei (%),[2],29% and 33%
same,Population Tubulin-Different-Phenotype (%),[2],59% and 55%
same,Total Cell Count,[2],210 and 251
same,Population Apoptotic (%),[3],43% and 45%
same,Population Fragmented Nuclei (%),[3],9% and 10%
same,Population Healthy Nuclei (%),[3],68% and 66%
same,Population Hoechst High Intensity Objects (%),[3],0%
same,Population Membrane Permeable-Phenotype (%),[3],5% and 4%
same,Population Mitochondria Different-Phenotype (%),[3],4% and 2%
same,Population Mitotic Cells (%),[3],56% and 55%
same,Population Normal (%),[3],100% and 99%
same,Population Pyknosed Nuclei (%),[3],21% and 22%
same,Population Tubulin-Different-Phenotype (%),[3],24% and 16%
same,Total Cell Count,[3],203 and 176
same,Population Apoptotic (%),[4],72% and 60%
same,Population Fragmented Nuclei (%),[4],22% and 20%
same,Population Healthy Nuclei (%),[4],48% and 60%
same,Population Hoechst High Intensity Objects (%),[4],0%
same,Population Membrane Permeable-Phenotype (%),[4],9% and 11%
same,Population Mitochondria Different-Phenotype (%),[4],36% and 23%
same,Population Mitotic Cells (%),[4],27% and 39%
same,Population Normal (%),[4],100%
same,Population Pyknosed Nuclei (%),[4],29% and 19%
same,Population Tubulin-Different-Phenotype (%),[4],63% and 71%
same,Total Cell Count,[4],249 and 210
same,Population Apoptotic (%),[5],52% and 53%
same,Population Fragmented Nuclei (%),[5],16% and 12%
same,Population Healthy Nuclei (%),[5],65% and 73%
same,Population Hoechst High Intensity Objects (%),[5],0%
same,Population Membrane Permeable-Phenotype (%),[5],3% and 5%
same,Population Mitochondria Different-Phenotype (%),[5],3% and 2%
same,Population Mitotic Cells (%),[5],47% and 46%
same,Population Normal (%),[5],100%
same,Population Pyknosed Nuclei (%),[5],17% and 14%
same,Population Tubulin-Different-Phenotype (%),[5],23% and 13%
same,Total Cell Count,[5],206 and 194
same,Population Apoptotic (%),[6],83% and 76%
same,Population Fragmented Nuclei (%),[6],35% and 30%
same,Population Healthy Nuclei (%),[6],57%
same,Population Hoechst High Intensity Objects (%),[6],0%
same,Population Membrane Permeable-Phenotype (%),[6],8% and 3%
same,Population Mitochondria Different-Phenotype (%),[6],12% and 20%
same,Population Mitotic Cells (%),[6],16% and 23%
same,Population Normal (%),[6],100% and 99%
same,Population Pyknosed Nuclei (%),[6],6% and 12%
same,Population Tubulin-Different-Phenotype (%),[6],79% and 67%
same,Total Cell Count,[6],258 and 314
CC(C)(C)c1cnc(CSc2cnc(NC(=O)C3CCNCC3)s2)o1 [BMS-387032],Population Apoptotic (%),[1],56% and 46%
same,Population Fragmented Nuclei (%),[1],8% and 6%
same,Population Healthy Nuclei (%),[1],60% and 72%
same,Population Hoechst High Intensity Objects (%),[1],0%
same,Population Membrane Permeable-Phenotype (%),[1],6% and 7%
same,Population Mitochondria Different-Phenotype (%),[1],0% and 2%
same,Population Mitotic Cells (%),[1],43% and 53%
same,Population Normal (%),[1],100%
same,Population Pyknosed Nuclei (%),[1],31% and 21%
same,Population Tubulin-Different-Phenotype (%),[1],15% and 16%
same,Total Cell Count,[1],96 and 204
same,Population Apoptotic (%),[2],46% and 38%
same,Population Fragmented Nuclei (%),[2],7% and 9%
same,Population Healthy Nuclei (%),[2],58% and 67%
same,Population Hoechst High Intensity Objects (%),[2],0%
same,Population Membrane Permeable-Phenotype (%),[2],3% and 6%
same,Population Mitochondria Different-Phenotype (%),[2],4% and 8%
same,Population Mitotic Cells (%),[2],53% and 61%
same,Population Normal (%),[2],100%
same,Population Pyknosed Nuclei (%),[2],33% and 23%
same,Population Tubulin-Different-Phenotype (%),[2],37% and 43%
same,Total Cell Count,[2],141 and 213
same,Population Apoptotic (%),[3],64% and 54%
same,Population Fragmented Nuclei (%),[3],12% and 10%
same,Population Healthy Nuclei (%),[3],61% and 63%
same,Population Hoechst High Intensity Objects (%),[3],0%
same,Population Membrane Permeable-Phenotype (%),[3],7% and 9%
same,Population Mitochondria Different-Phenotype (%),[3],0% and 1%
same,Population Mitotic Cells (%),[3],35% and 45%
same,Population Normal (%),[3],100%
same,Population Pyknosed Nuclei (%),[3],26%
same,Population Tubulin-Different-Phenotype (%),[3],21% and 18%
same,Total Cell Count,[3],106 and 208
same,Population Apoptotic (%),[4],52% and 71%
same,Population Fragmented Nuclei (%),[4],12% and 11%
same,Population Healthy Nuclei (%),[4],49% and 62%
same,Population Hoechst High Intensity Objects (%),[4],0%
same,Population Membrane Permeable-Phenotype (%),[4],6% and 7%
same,Population Mitochondria Different-Phenotype (%),[4],10% and 12%
same,Population Mitotic Cells (%),[4],47% and 28%
same,Population Normal (%),[4],100%
same,Population Pyknosed Nuclei (%),[4],37% and 26%
same,Population Tubulin-Different-Phenotype (%),[4],41% and 40%
same,Total Cell Count,[4],147 and 198
same,Population Apoptotic (%),[5],74% and 73%
same,Population Fragmented Nuclei (%),[5],12% and 14%
same,Population Healthy Nuclei (%),[5],49% and 52%
same,Population Hoechst High Intensity Objects (%),[5],0%
same,Population Membrane Permeable-Phenotype (%),[5],23% and 15%
same,Population Mitochondria Different-Phenotype (%),[5],2% and 0%
same,Population Mitotic Cells (%),[5],25% and 26%
same,Population Normal (%),[5],100%
same,Population Pyknosed Nuclei (%),[5],38% and 33%
same,Population Tubulin-Different-Phenotype (%),[5],33% and 30%
same,Total Cell Count,[5],183 and 115
same,Population Apoptotic (%),[6],64% and 73%
same,Population Fragmented Nuclei (%),[6],14% and 11%
same,Population Healthy Nuclei (%),[6],43% and 38%
same,Population Hoechst High Intensity Objects (%),[6],0%
same,Population Membrane Permeable-Phenotype (%),[6],10% and 22%
same,Population Mitochondria Different-Phenotype (%),[6],8% and 16%
same,Population Mitotic Cells (%),[6],35% and 26%
same,Population Normal (%),[6],100%
same,Population Pyknosed Nuclei (%),[6],41% and 49%
same,Population Tubulin-Different-Phenotype (%),[6],44% and 58%
same,Total Cell Count,[6],194 and 137
